Where a name gives a salt, the structure may show the parent alone.
system: Adr-induced arrhythmias; experiment: Adr-induced arrhythmia in rats, electrocardiography; assay type: in vivo, rat; conditions: prophylactic administration, rats with Adr-induced arrhythmia; Fig. 5
Outline: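 Rats (8 per group) got test compound intragastrically once daily for 14 days (5.19, 10.39 or 20.77 g/kg/d), metoprolol tartrate […], or saline 5 mL/kg/d. 30 min after the last dose, rats were anaesthetised i.p. with 0.6 % nembutal (30 mg/kg) and lead II ECG recorded at 50 mm/s. Adrenaline was given by tail vein as cumulative boluses (8, 16, 32, 64, 128) at 10-min intervals or until death. Read-outs were QRS duration and QTc = QT/√RR, as mean ± s.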

Structure (SMILES) | QRS interval | QTc interval
COCCc1ccc(OCC(O)CNC(C)C)cc1 (centres unmarked) [Meto, metoprolol tartrate] | no significant effect | shortened

system: not given; experiment: not given; assay type: in vivo; conditions: rat, plasma, po, 10.39 g/kg/day

AUC(0-inf) | AUC(0-t) | Cmax | MRT inf | MRT last | half-life | Structure (SMILES)
881 ± 47.2 ng·h/mL | 849 ± 54.3 ng·h/mL | 421 ± 97.7 ng/mL | 3.66 ± 0.54 h | 2.91 ± 0.54 h | 3.26 ± 1.13 h | COc1cc2c(cc1OC)[C@@H]1Cc3ccc(OC)c(OC)c3CN1CC2 [tetrahydropalmatine]
615 ± 87.4 ng·h/mL | 603 ± 69.4 ng·h/mL | 145 ± 17 ng/mL | 4.76 ± 1.55 h | 4.19 ± 0.83 h | 7.06 ± 4.39 h | O=c1c(-c2ccc(O)cc2)coc2c([C@@H]3O[C@H](CO)[C@@H](O)[C@H](O)[C@H]3O)c(O)ccc12 [puerarin]
747 ± 83.6 ng·h/mL | 708 ± 49.2 ng·h/mL | 142 ± 8.69 ng/mL | 10.7 ± 5.65 h | 6.75 ± 0.84 h | 7.14 ± 2.06 h | O=C1C[C@@H](c2ccc(O[C@@H]3O[C@H](CO)[C@@H](O)[C@H](O)[C@H]3O)cc2)Oc2cc(O)ccc21 [liquiritin]
9921 ± 87.6 ng·h/mL | 9892 ± 40.7 ng·h/mL | 2869 ± 22.6 ng/mL | 3.28 ± 0.19 h | 3.24 ± 0.11 h | 6.32 ± 0.89 h | COc1ccc(-c2cc(=O)c3c(OC)c(OC)c(OC)c(OC)c3o2)cc1OC [nobiletin]
3890 ± 60.4 ng·h/mL | 3860 ± 46.4 ng·h/mL | 1170 ± 39.8 ng/mL | 4.53 ± 0.33 h | 4.18 ± 0.19 h | 2.58 ± 0.24 h | C[n+]1cccc(C(=O)[O-])c1 [trigonelline]
162 ± 12.8 ng·h/mL | 91.1 ± 52.9 ng·h/mL | 30.9 ± 28.6 ng/mL | 14.7 ± 7.88 h | 4.26 ± 0.61 h | 11.9 ± 5 h | COc1ccc2cc3[n+](cc2c1OC)CCc1cc2c(cc1-3)OCO2 [berberine]
7693 ± 68.4 ng·h/mL | 2010 ± 73.3 ng·h/mL | 800 ± 142 ng/mL | 2.48 ± 2.81 h | 2.64 ± 1.31 h | 4.78 ± 1.67 h | O=C(O)/C=C/c1ccccc1 [cinnamic acid]

From paper PMC11381611 (Heliyon, 2024)
